Screening results: PubChem, several laboratories
KCNQ1 act: human KCNQ1 channel potentiation or activation | P51787 | CHO-K1 KCNQ1, thallium flux FluxOR fluorescence; active compounds read high | B-score at 10 µM | 310,000 tested, 0.35% active | AID 2648;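 active = fluorescence ratio B-score, a plate-corrected score, at least three library SD, with initial intensity B-score within 5 SD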
Target sequence (P51787 whole entry, looked up): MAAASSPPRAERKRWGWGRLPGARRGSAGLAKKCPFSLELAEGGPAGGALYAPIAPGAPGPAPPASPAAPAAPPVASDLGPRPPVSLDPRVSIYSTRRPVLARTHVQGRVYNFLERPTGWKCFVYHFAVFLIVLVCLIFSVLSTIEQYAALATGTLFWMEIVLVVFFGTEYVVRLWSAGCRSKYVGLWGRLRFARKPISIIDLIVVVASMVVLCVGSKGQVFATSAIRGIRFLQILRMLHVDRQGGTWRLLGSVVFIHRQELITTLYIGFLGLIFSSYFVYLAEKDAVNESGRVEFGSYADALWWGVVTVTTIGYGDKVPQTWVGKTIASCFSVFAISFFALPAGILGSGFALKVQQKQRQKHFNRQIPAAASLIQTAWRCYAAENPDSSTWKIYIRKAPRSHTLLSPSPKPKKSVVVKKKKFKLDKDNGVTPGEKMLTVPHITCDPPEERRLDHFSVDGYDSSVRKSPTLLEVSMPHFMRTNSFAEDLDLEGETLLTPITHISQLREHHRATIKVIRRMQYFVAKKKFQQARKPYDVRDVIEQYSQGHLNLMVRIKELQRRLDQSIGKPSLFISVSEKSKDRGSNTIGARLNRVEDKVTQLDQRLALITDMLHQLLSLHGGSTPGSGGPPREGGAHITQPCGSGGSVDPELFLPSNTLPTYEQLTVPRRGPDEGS
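System: CHO-K1 cells stably expressing KCNQ1 / Medium: assay buffer for compound exposure, DMSO matched across wells / Reagent: thallium- and potassium-containing depolarizing buffer / Compound: one concentration, matched DMSO / Incubation: 20 min compound pretreatment at room temperature / Measured by: kinetic FluxOR fluorescence, 10 s baseline plus 110 s post-stimulus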
hERG rescue: compounds protecting human hERG from proarrhythmic drug block. Q12809. CHO-hERG, FluxOR thallium flux, dofetilide IC70 present. activation (rescue from dofetilide block), less the hit threshold, % at 10 µM. 310,000 tested, 0.51% active;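 active = activation above the mean of controls blocked by dofetilide plus 5 SD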;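 note: thallium influx through hERG after potassium depolarization seen as dye fluorescence rise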
AI-2 QS modul: modulates the Vibrio harveyi AI-2 quorum sensing system; activity change, % at 7.5 µM; Vibrio harveyi JMH597 AI-2 luminescence/OD600 ratio, 9 h; active compounds read low; strain lacks LuxN and CqsS sensors; 0 = neutral-control median; 300,000 tested, 0.4% active; in the data active = activity change below about -75%, passing the limit was not always enough;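 note: luminescence divided by OD600 gain over 9 h not by final OD600 alone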
KCNQ1 block: inhibitors of human KCNQ1 potassium channel; AID 2642; CHO-K1 KCNQ1, FluxOR thallium flux fluorescence; active compounds read high; 310,000 tested, 1.3% active; B-score at 10 µM; P51787;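 active = compounds whose thallium flux B-score, printed positive for inhibition, exceeds three library SD while starting fluorescence stays within three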;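 note: channel opened by potassium depolarization with thallium stimulus after 20 min compound exposure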
Cl transport mod: KCC2 (human) Cl- transport modulation. Q9H2X9. 190,000 tested, 2.2% active. B-score of Tl+ flux slope (higher = more flux/activation; lower = inhibition) at 10 µM. KCC2 cells, thallium flux FluoZin-2 fluorescence;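 active = thallium flux slope and its plate-corrected score both differing from the plate sample mean at a set confidence after two filtering rounds, in either direction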;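 note: slope of fluorescence scaled to starting intensity during 10 to 20 s after thallium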
SUMO Mot1 rescue: blocks SUMOylation pathway, rescuing yeast Mot1-301 growth | S. cerevisiae Mot1-301 growth rescue, ATP luminescence, 38.5C; percent above DMSO median, 100 means doubled | growth rescue, % at 18.8 µM | 320,000 tested, 1% active | AID 2716;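 active = every valid replicate shows activation above 250% relative to neutral control wells; inactive = the rest, any valid replicate at or below 250%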;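 note: OY570 slx delta 5 strain wells were the positive control but not used for scaling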
* = called active by the depositor; i = inactive; / = no result given. Shown are actives, neighbours in structure and some others; about 4.2% of the full set was active somewhere.

SMILES	KCNQ1 act	hERG rescue	AI-2 QS modul	KCNQ1 block	Cl transport mod	SUMO Mot1 rescue
CCOc1cccc2sc(N(CCN(CC)CC)C(=O)c3cccc(N4C(=O)CCC4=O)c3)nc12	i	-16	23	i	/	290*
O=C(Cn1cccc1C(=O)c1ccccc1)NCCc1ccc(Cl)cc1	i	-10	13	i	/	314*
O=C(CN(c1ccc([N+](=O)[O-])cc1)S(=O)(=O)c1ccccc1)N1CCCCC1	i	-4	5	i	/	-12
CCC(C)c1ccc(O)c(NC(=O)c2cncc(Br)c2)c1 (stereo not drawn)	i	-5	-85*	i	-0.83	-8
O=C(CN1CCOCC1)Nc1ccc(Cl)c(Cl)c1	i	5.9*	/	i	/	-9
COc1ccc(C(=O)NCC(C)(C)N2CCOCC2)cc1S(=O)(=O)N1CCCC1	/	/	/	/	/	17
O=C(Nc1ccccc1OC(F)F)c1oc2ccccc2c1COc1ccccc1	i	-11	18	i	0.79	-1
CC(C)C[C@H](NC(=O)N1CCn2c1nc1ccccc12)C(=O)N[C@H](Cc1ccccc1)C(=O)O	i	-9	19	i	/	-11
Cc1cc(N/N=C/c2c(O)ccc3ccccc23)nc(-c2ccccc2O)n1	i	-13	24	10*	-0.2	184
CC(C)(C)OC(=O)C[C@@H]1C/C=C\C[C@@H](CC(=O)N[C@H](CO)Cc2ccccc2)C(=O)N2CCC[C@H]2COC1=O	/	/	/	/	/	-16
CCOC(=O)c1cccc(NC(=O)C2CCCN(S(=O)(=O)c3c(C)nn(C)c3C)C2)c1 (stereo not drawn)	/	/	/	/	/	-16
C=CCc1cc(OC)ccc1OCCCCn1cncn1	i	2	3	i	/	-9
C(=N\Nc1nc2ccccc2s1)/c1ccc2c(c1)OCO2	i	-9	-2	i	-0.024	-2
CCOc1ccccc1NC(=O)CCc1nnc2ccc(N3CCC4(CC3)OCCO4)nn12	i	-9	4	i	/	12
Nc1ccc(Oc2ccc3c(c2)C(=O)N(CC2CCCO2)C3=O)cc1 (stereo not drawn)	i	-3	-10	i	-0.41	284*
CCC(C)NC(=O)CSc1nnc(-c2cc(-c3cccs3)nc3ccccc23)o1 (stereo not drawn)	i	-20	13	i	-0.2	0
OCCN(CCO)CC(O)COCCC12CC3CC(CC(C3)C1)C2 (stereo not drawn)	i	-16	23	8*	0.75	-9
Cc1cc(C)nc(Sc2ncnc3sc4c(c23)CCC4)n1	i	-20	34	i	7.6*	60
O=[N+]([O-])c1ccc(NCc2ccccc2N2CCC(CO)CC2)nc1	i	-2	18	i	/	1
COc1ccc(CN2CCOCC2)cc1	i	-1	3	i	1.1	-5
CS(=O)(=O)NCCSCc1ccccc1	i	-5	13	i	-0.85	3
O=C(Nc1ccc(S(=O)(=O)Nc2ncccn2)cc1)C1CC(=O)N(c2ccc(Cl)cc2)C1 (stereo not drawn)	i	-7	15	i	/	14
CC(C)N(C(=O)c1nn(C)c2c1CSc1ccccc1-2)C1CCCCC1	i	-2	25	8*	/	-3
CC(=O)OC(/C(O)=C(\C#N)c1nc2ccccc2[nH]1)c1ccccc1 (stereo not drawn)	i	-12	5	i	/	3
COc1ccc(/C=C2\Sc3ccc(C(=O)NCCN4CCCCCC4)cc3N(C)C2=O)cc1	i	-19	2	9*	/	-1
SMILES	KCNQ1 act	hERG rescue	AI-2 QS modul	KCNQ1 block	Cl transport mod	SUMO Mot1 rescue
COc1ccc(CNC(=O)COC(=O)c2ccc(OCC3CCCO3)cc2)cc1 (stereo not drawn)	/	/	/	/	/	14
COC(=O)c1cc(-c2ccc(S(=O)(=O)N3CCCC(C)C3)cc2)c(C(F)(F)F)s1 (stereo not drawn)	i	-12	31	6*	0.67	-17
Cc1c(C(=O)Nc2ccccc2)cnn1-c1ccccc1	i	-8	8	i	/	38
COc1ccc2c(c1)C(=O)N1[C@H]3c4cc(C)ccc4OC[C@@H]3[C@H](c3ccccc3)[C@]1(C)C(=O)N2	/	/	/	/	/	37
CC(Sc1ccccc1)C(=O)N/N=C/c1ccccc1 (stereo not drawn)	i	-4	11	i	/	101
Cc1ccc(Nc2[nH]c(=O)c3ccccc3c2C(=O)c2ccccc2)cc1	i	-3	24	i	/	-18
CC(C)(C)C(=O)/C=c1\[nH]c(=O)/c(=C\c2ccc(F)cc2)s1	i	-11	25	i	/	5
O=C(Nc1ccc(C(=O)NCCCN2CCN(c3ccccc3)CC2)cc1)C1=CSCCO1	i	-10	73	i	/	-6
Cc1ccc(-n2ncc(C(=O)Nc3cc(Cl)cc(Cl)c3)c2C2CCNCC2)cc1C	17*	-25	18	i	-1.2	/
CN(C)c1ccc(N2C(=O)CSC2=S)cc1	i	6.8*	8	i	0.81	-8
CCCN1C(=O)/C(=C/C=C2\N(CC)c3ccccc3C2(C)C)SC1=S	i	-12	14	8*	-0.31	-10
COc1ccc(C2c3c(-c4ccccc4O)n[nH]c3C(=O)N2CCc2ccc(OC)c(OC)c2)cc1 (stereo not drawn)	i	-24	42	i	/	126
C=CCc1ccc(OCCCCN2CC(C)OC(C)C2)c(OC)c1 (stereo not drawn)	i	4.9*	16	i	/	63
COC(=O)C1=C(C)NC(=O)C1(NC(=O)CN1CCCC1=O)C(F)(F)F (stereo not drawn)	i	-8	4	i	0.38	-8
CCOC(=O)COc1c(C(=O)OC)sc2ncccc12	i	39*	16	i	-1.4	-16
CCCN(C1CCS(=O)(=O)C1)S(=O)(=O)c1ccc2ccccc2c1 (stereo not drawn)	/	/	/	/	/	7
COc1ccc(C(=O)N2CCC(c3ccccc3)CC2)c(OC)c1OC	i	5.9*	11	i	-0.65	42
CCOC(=O)c1nn(C23CC4CC(CC(C4)C2)C3)c2c1C(=O)N(c1ccc(C)cc1)C2=O	i	-7	20	i	-1.1	93
O=C(CCC(=O)N1CCCCC1)Nc1ccc(Cl)c(Cl)c1	i	-10	-78*	i	/	-14
Cc1ccc(S(=O)(=O)N(CC(=O)Nc2cccc(N(C)S(C)(=O)=O)c2)c2ccc(Cl)c(Cl)c2)cc1	i	-4	28	10*	/	1
CCn1c(NCc2cc(Br)ccc2NS(=O)(=O)c2ccc(C)cc2)nc2ccccc21	i	-9	3	6*	0.32	5
COc1cc(NC(=O)c2ccc(Cl)cc2)c(OC)cc1NC(=O)CN1CCOCC1	i	-9	5	i	-5.2*	3
COc1ccc(OC)c(NC(=O)C(=O)NNC(=O)COc2ccc(Br)cc2C)c1	66*	104*	15	i	91*	-7
CCCc1nc(SCC(=O)Nc2cc(Cl)ccc2OC)c2c(=O)n(C)c(=O)n(C)c2n1	14*	-10	34	i	-0.095	/
